# Assay results as given in the EternaBench riboswitch data.
# Test system: MS2 coat protein
# Experiment: apparent Kd, MS2 coat protein; higher = weaker binding; RNA-MaP array; FMN 200 µM where present
# Summary of the method: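 Green signal was scaled to red-channel RNA signal and control-cluster median Fmax, and the apparent Kd was taken as the median of filtered per-cluster binding-curve fits. The binding series used SNAP-549-labelled MS2 coat protein from 0.7 or 1.5 nM, doubling to 3 µM, on designs transcribed by stalled E. coli RNA polymerase on Illumina sequencing-chip clusters. Each series ran without and then with constant ligand in 100 mM Tris-HCl pH 7.5, 80 mM KCl, 4 mM MgCl2, BSA, DTT, yeast tRNA and Tween-20.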
# [1] = designed as: OFF switch for flavin mononucleotide, no ligand
# [2] = ligand present: flavin mononucleotide, designed as: OFF switch for flavin mononucleotide
# [3] = designed as: ON switch for flavin mononucleotide, no ligand
# [4] = ligand present: flavin mononucleotide, designed as: ON switch for flavin mononucleotide
Sequence,apparent Kd [1],apparent Kd [2],apparent Kd [3],apparent Kd [4]
CAUAUACAGGGAGGAUAUAACAUGAGGAUCACCCAUGUGCAAUCCUCAAUGUUAGAAGGCCCAAUAGAAUCGCAAAAGGCAUCC,0.00851 µM,0.00496 µM,–,–
CAUCAGGUACGAGGAUAUCCGCGAUCUCUUCGAGGAGAAGGCGUACAUGAGGAUCACCCAUGUGGGCGAGACAGACGAAGUCUG,0.114 µM,0.0595 µM,–,–
CAUUUCAUGUCAGGAUAUCCGCGCAGCUUCACGCACGAUAUAAGGGAGCUUGGAGAAGGGACAUGAGGAUCACCCAUGUGCCUC,0.0109 µM,0.026 µM,–,–
CCAAACUGAGGAUAUACAUGAGGAUCACCCAUGUGCCCGCGGUCAUAUGUAGCCUAGUGUAGAAGGCAGAAAAC,0.0755 µM,0.025 µM,–,–
CCACGUCACAUUAACAUGAGGAUCACCCAUGUCUCUAGACAUGAGGAUAUGGAUCCUAAUUGGAUCCAGAAGGCAUGGACGUGG,–,–,1.42 µM,0.138 µM
CCAGAGGUCACAGGAUAUGACUUGUCCAAUUAGUCAGAAGGGUGAAUCACAUUAUGUAUACAUGAGGAUCACCCAUGUCCUACG,–,–,0.214 µM,1.04 µM
CCAGAUAUGUAAGGAUAUAUAGUGGAAUACACUAUAGAAGGUAUGUGAGAACAUGAGGAUCACCCAUGUCAUUGGAUAUCUGGA,–,–,0.0371 µM,0.0393 µM
CCAGCGUAUGUGAGGAUAUGCUGGUCCUUGGAUCAGCAGAAGGCACAUGAGGAUCACCCAUGUGGAAUCGUUGG,0.0235 µM,0.0921 µM,–,–
CCAGCUCGUGUUAGGAUAUCCAAGCUGCGGCUGGUGGAGAAGGGACAUGAGGAUCACCCAUGUAAUAAAGAAAA,0.0264 µM,0.0319 µM,–,–
CCAGGCUUCGAGAAGGACAUGAGGAUCACCCAUGUGCGUGUGAAGCAGCCGUGAGGCUGCAUCAUGUAGGAUAUCGGAGUCUGA,0.0718 µM,0.396 µM,–,–
CCAGGCUUCGAGAAGGACAUGAGGAUCACCCAUGUGCGUGUGAAGCAGCCGUGAGGCUGCAUCAUGUAGGAUAUCGGAGUCUGG,0.0719 µM,0.499 µM,–,–
CCAUACAUGAGGAUCACCCAUGACAUGAGGAUCACCCAUGUGCAGGAUAUACGUGAUAUAAUAUAGUAGAAGGGCAGACCAAAA,0.0757 µM,0.0852 µM,–,–
CCAUCGAGUGUGAGGAUAUGCUGUUCCUUGGAGCAGCAGAAGGCACAUGAGGAUCACCCAUGUGGAUACGGUGG,0.0343 µM,0.251 µM,–,–
CCAUGGCUGUGAGGAUAUGUCUGACAAAGUCAGACAGAAGGCACAUGAGGAUCACCCAUGUGAAAACACCAACAAAAGCCAUGG,0.00593 µM,0.0069 µM,–,–
CCAUGGUGGGCAGGAUAUCGUCCAGCUUGCGGACGAGAAGGGCCAGAACAUGAGGAUCACCCAUGUGAAAGGCGGGUUGUCCAA,0.0216 µM,0.103 µM,–,–
CCAUGUUAGCAGGAUAUGCAAUAAAUCUUUUAAGCAGAAGGGCUUACAUGAGGAUCACCCAUGUAUAAAGUCAA,0.0198 µM,0.0456 µM,–,–
CCCAUGUUAGGAUAUAUGGAAGGGCGCACGUGCACCCUAAGGUAGAAGGGACAUGAGGAUCACCCAUGUAAUAA,0.152 µM,0.228 µM,–,–
CCCGCUGCUGUGAGGAUAUGCCUGUGGGUGCGUGGGUAGAAGGCACAUGAGGAUCACCCAUGUCCUGCGGCUCC,0.366 µM,0.244 µM,–,–
CCCUAGGUAGGAUAUACUUGGGCUCGGCUGAUGUGCCUAAAACAUGAGGAUCACCCAUGUAGAAGGACUAAGGC,0.0124 µM,0.0108 µM,–,–

Sequence,apparent Kd [1],apparent Kd [2],apparent Kd [3],apparent Kd [4]
CCCUAGGUAGGAUAUACUUGGGCUCGGCUGAUGUGCUUAAAACAUGAGGAUCACCCAUGUAGAAGGACUAAGGC,0.0154 µM,0.0129 µM,–,–
CCCUCAACAUGAGGAUCACCCAUGUAGGAUAUCGCUAUUGUAAUCAUGAAACAUGAUUACAAUAGCGAGAAGGACAUAUGUGGG,0.106 µM,0.0498 µM,–,–
CCGAUAAUGUAGGAUAUCGUAUCGGAGACGAUACGAGAAGGACAAACAUGAGGAUCACCCAUGUUCCUUAACGG,0.0166 µM,0.0199 µM,–,–
CCGAUGGUAUACUAGGAUAUGGGCGCCCUUACAUGAGGAUCACCCAUGUUUACACAAAUCCGCGGCCAGAAGGAGUUCAUGGGAG,–,–,0.184 µM,0.133 µM
CCGCCCUGAGGAUAUCCACCCUCAUACAUGAGGAUCACCCAUGUUCACCCUUGGGUUCCCGGAGAAGGCAGCUUUC,0.347 µM,0.393 µM,–,–
CCGCCCUGGAGAGGAUAUGAUCCGUACUAAAGGUCAGAAGGCUCCGAGUUACAUGAGGAUCACCCAUGUAGGGCGGAAAAUAUG,–,–,0.0063 µM,0.00525 µM
CCGCUGUCAGGAUAUCGUGCAUACAACGAAAGUUCUAUGUGCGAGAAGGGACAUGAGGAUCACCCAUGUUUCCG,0.0166 µM,0.0258 µM,–,–
CCGGAAAUAGAGGAUAUCGUACUGGAUACAGUACGAGAAGGCUAUACAUGAGGAUCACCCAUGUGUCCUACCGG,0.0169 µM,0.036 µM,–,–
CCGGAAAUGGAGGAUAUAGGAGUCGAUAGACACCUAGAAGGUCAUACAUGAGGAUCACCCAUGUGUCCUACCGG,0.0172 µM,0.0191 µM,–,–
CCGGAAGUAGAGGAUAUAGGAGUCGAUAGACUCCUAGAAGGCUAUACAUGAGGAUCACCCAUGUGUCCUACCGG,0.0196 µM,0.031 µM,–,–
CCGGAUAUGCAGGAUAUCGUAACGGAAACGUUACGAGAAGGGUAUACAUGAGGAUCACCCAUGUGUCCUACCGG,0.0281 µM,0.0323 µM,–,–
CCGGAUAUGCAGGAUAUCGUAUCGGAAACGAUACGAGAAGGGUAUACAUGAGGAUCACCCAUGUGUCCUACCGG,0.023 µM,0.0331 µM,–,–
CCGGAUAUGCAGGAUAUCGUAUCGGAGACGAUACGAGAAGGGUAUACAUGAGGAUCACCCAUGUGUCCUACCGG,0.0264 µM,0.0321 µM,–,–
CCGGGAAUAUUAAAUACCUCAACAUGAGGAUCACCCAUGUUGCAGGAUAUCAAUGAGUUGGAAAAUGAGAAGGGCAGCGGGAGA,0.00581 µM,0.00734 µM,–,–
CCGUAAAAUGGAGGAUAUGGAGCCUUAUUGGCUCCAGAAGGUCAUAAAACAUGAGGAUCACCCAUGUCGGCGGUCAAUAGACCG,–,–,0.0479 µM,0.0202 µM
CCGUAGGGAGGAUAUCCAAUAUAUGACAUGAGGAUCACCCAUGUUUCCACUCGUACCUCCGGAGAAGGCCCAUCCC,0.0249 µM,0.0223 µM,–,–
CCGUGAAGGACAGGAUAUGGACAUGAGGAUCACCCAUGUACAUGGGAAUAUAUACUGAAUUUAUACUAGAAGGGUUACAUAAAU,0.0218 µM,0.0194 µM,–,–
CCGUGAGCAGGAUAUACAUGAGGAUCACCCAUGUCCGAUCCAAACAUGGGAAAAGAAGGUAGAAGGGUUUGAGG,0.0285 µM,0.0361 µM,–,–
CCGUUGAUGGGACAGGAUAUGACUGUCGUCACAUGAGGAUCACCCAUGUCCCGGCAAUGCCACCGUUAGAAGGGUCCCGUCUCGG,–,–,0.016 µM,0.0159 µM

Sequence,apparent Kd [1],apparent Kd [2],apparent Kd [3],apparent Kd [4]
CCGUUGGGCUAGAAGGCUCCGGGAGGACCGCGGAGAGGAUAUAGCACAUGAGGAUCACCCAUGUGGUAUGACCUUAUGUAUUCA,0.0336 µM,0.0651 µM,–,–
CCUAGUUGGUAAGGAUAUCCUACACUAUUCUGACCCGUGCAAGCUACAUGAGGAUCACCCAUGUGGGAGAAGGUGCGUCAACGC,0.0138 µM,0.0152 µM,–,–
CCUAUGUGAGGAUAUCACUGGUCUUUUCAUUGGAUGAUUAGUGAGAAGGCACAUGAGGAUCACCCAUGUCGGUG,0.0289 µM,0.0243 µM,–,–
CCUCAGUAAGGAUAUCAGCUUAGGAGGUUGGUAAUGAGAGCUGAGAAGGUACAUGAGGAUCACCCAUGUUAGUU,0.0307 µM,0.0764 µM,–,–
CCUCAGUAAGGAUAUCAGCUUAUGGAGGUGGUAAUGAGAGCUGAGAAGGUACAUGAGGAUCACCCAUGUUAGUU,0.057 µM,0.102 µM,–,–
CCUCCACAUGAGGAUCACCCAUGUCAGGAUAUCGUGUGUGCGUUUUCGGUCUUUCGCGCGAGAAGGGACGUCUG,0.0306 µM,0.0349 µM,–,–
CCUCCCUGAGGAUAUCCACCCUCAUACAUGAGGAUCACCCAUGUUCAACCCUGGGUACCCGGAGAAGGCAGAUUUC,0.116 µM,0.175 µM,–,–
CCUCCCUGAGGAUAUCCACCCUCAUACAUGAGGAUCACCCAUGUUCAACCCUGGGUUCCCGGAGAAGGCAGCUUCC,0.26 µM,0.263 µM,–,–
CCUCCCUGAGGAUAUCCAUCCUCAUACAUGAGGAUCACCCAUGUUCAUCCGUGGCUACCCGGAGAAGGCAGCUCUG,0.321 µM,0.29 µM,–,–
CCUCCGCAUUAGGAUAUCGUCACGGAAACGUGACGAGAAGGAAUGACAUGAGGAUCACCCAUGUUAACGUGAUG,0.0522 µM,0.27 µM,–,–
CCUCCUGGUCAGGAUAUCGGACGUUUUAUUCGACGAGAAGGGACCACAUGAGGAUCACCCAUGUGAUGAAGAAC,0.0424 µM,0.182 µM,–,–
CCUCGUUGGGAGGAUAUCCUUUUGGUUGGAGGAGGAGAAGGCUCGACAUGAGGAUCACCCAUGUGGGAUUUCCC,0.0624 µM,0.194 µM,–,–
CCUCUACAUGAGGAUCACCCAUGUGAGGAUAUAUGCCCAUUACGCCAAGGGCGUGAUGAUAGAAGGCACAGGGU,0.0224 µM,0.0711 µM,–,–
CCUGCACAUGAGGAUCACCCAUGUCAGGAUAUCUCGCCGUGUGGAGCAACACGGUAUAAGAGAAGGGACACGGG,0.0287 µM,0.0257 µM,–,–
CCUGCCAGGACAGGAUAUCUGAGCUGGGACAUGUCUUUUAAGGACAUGAGGAUCACCCAUGUUCAAGAGAAGGGUCAAGGGCGU,0.401 µM,0.21 µM,–,–
CCUGUGGCAUGAGGAUAUGGUCAGCUUUGCUGACCAGAAGGCAUGUCAAUAGACAUGAGGAUCACCCAUGUAGUUAACACAGGA,–,–,0.535 µM,0.0426 µM
CCUGUGUGAGGAUAUGGUGUUGGCAAAAAGGAAUAGCUCCUCCAGAAGGCACAUGAGGAUCACCCAUGUCGUGG,0.0152 µM,0.036 µM,–,–
CCUUGAUAAUAUCUUCACAUGAGGAUCACCCAUGUCGCUCGACAGGAUAUAUUUGAUUUGUUUAAGUAGAAGGGUCGCAGAUUC,–,–,0.123 µM,0.111 µM
